SMILES strings stand for the structures. Activity calls are given as the source filed them. No cut-off for these calls is given here.

Data set [1] deals with T1, Steryl-sulfatase (Homo sapiens) (UniProt P08842).
T1 sequence (whole entry): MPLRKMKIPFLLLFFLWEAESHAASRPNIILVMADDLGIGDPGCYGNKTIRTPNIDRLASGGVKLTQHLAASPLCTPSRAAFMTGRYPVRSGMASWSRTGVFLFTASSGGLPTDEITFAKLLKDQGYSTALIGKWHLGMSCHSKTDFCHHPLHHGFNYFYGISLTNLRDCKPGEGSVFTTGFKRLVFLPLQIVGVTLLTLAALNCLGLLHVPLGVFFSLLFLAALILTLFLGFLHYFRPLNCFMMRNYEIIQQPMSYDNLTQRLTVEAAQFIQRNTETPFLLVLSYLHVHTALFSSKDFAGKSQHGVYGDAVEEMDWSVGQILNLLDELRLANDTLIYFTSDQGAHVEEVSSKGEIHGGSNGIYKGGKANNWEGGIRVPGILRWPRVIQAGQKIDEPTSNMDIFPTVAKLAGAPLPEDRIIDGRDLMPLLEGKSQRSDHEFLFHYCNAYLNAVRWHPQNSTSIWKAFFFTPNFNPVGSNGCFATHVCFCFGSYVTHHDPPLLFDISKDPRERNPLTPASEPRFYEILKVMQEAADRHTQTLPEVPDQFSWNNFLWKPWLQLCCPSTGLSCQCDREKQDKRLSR
Kind of data set: Inhibition of STS in human MCF7 cells assessed as residual enzyme activity using [3H]E1S as substrate at 100 nM incubated for 20 hrs by radioisotope cellular assay relative to control. It is filed as cell-based. In short, it runs like this:
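MCF-7 cells were grown in DMEM with 10% FBS to 80% confluence, then seeded at 1 × 10⁵ cells/well. Cells were incubated 20 h at 37 °C, 5% CO₂, in serum-free medium with [³H]E1S (3 nM, 4 × 10⁴ Bq), with or without inhibitor at 100, 10 or 1 nM. The hydrolysis product in the collected medium was extracted into toluene and counted by scintillation. Run in triplicate.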

Data set [2] can be described thus: Toxicity in BALB/c mouse assessed as macroscopic changes in liver at 10 to 50 mg/kg, po for 5 days a week for 2 weeks. It is filed as organism-based. To be noted: in vivo, 336 h, dose 10-50 mg/kg. In short, it runs like this: (§1)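 Female BALB/c mice, three per dose, received oral doses of 10 mg/kg/day, 5 days a week for 2 weeks. Later mice received 20 or 50 mg/kg. Body weight and general health, including feces, were followed. After cervical dislocation, liver, kidney and spleen were weighed, and liver, kidneys, intestines and spleen were assessed macroscopically.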

Data set [3] in a line: Toxicity in BALB/c mouse allografted with mouse 67NR cells assessed as effect on hemoglobin levels at 50 mg/kg, po for 5 days a week. It is filed as organism-based. To be noted: in vivo, 168 h, time 1 weeks.
Data set [4] is described as follows: Toxicity in BALB/c mouse assessed as maximum tolerated dose administered orally for 5 days a week. Particulars: in vivo, route po, time 1 weeks. In short, it runs like this: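 Female Balb/c mice, three per dose, were dosed per os, starting at 10 mg/kg/day and then at 20 and 50 mg/kg, 5 days a week for 2 weeks. Body weight and general health were followed. At autopsy, liver, kidney and spleen were weighed and examined macroscopically.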

Data set [5] is described as follows: In vivo inhibition of STS in BALB/c mouse allografted with mouse 67NR cells assessed as residual enzyme activity in liver lysates using [3H]E1S as substrate at 50 mg/kg, po for 5 days a week followed by incubation of […] with [3H]E1S for 3 hrs by radioisotope enzymatic assay (reference value: 100%). The class given is functional. Particulars: time 1 weeks.

A short description of data set [6]: Toxicity in BALB/c mouse assessed as body weight loss at 10 to 50 mg/kg, po for 5 days a week for 2 weeks. It is filed as organism-based. Particulars: in vivo, 336 h, dose 10-50 mg/kg. Put shortly:
as §1

A short description of data set [7]: Toxicity in BALB/c mouse allografted with mouse 67NR cells assessed as increase in monocyte count at 50 mg/kg, po for 5 days a week. It is filed as organism-based. Particulars: in vivo, 168 h, time 1 weeks.
Data set [8] in a line: Toxicity in BALB/c mouse assessed as macroscopic changes in kidneys at 10 to 50 mg/kg, po for 5 days a week for 2 weeks. The class given is organism-based. To be noted: in vivo, 336 h, dose 10-50 mg/kg. Put shortly:
as §1

Data set [9] can be described thus: Toxicity in BALB/c mouse assessed as macroscopic changes in spleen at 10 to 50 mg/kg, po for 5 days a week for 2 weeks. Particulars: in vivo, 336 h, dose 10-50 mg/kg. It is filed as organism-based. Put shortly:
as §1

Data set [10] in a line: Toxicity in BALB/c mouse allografted with mouse 67NR cells assessed as increase in blood urea levels at 50 mg/kg, po for 5 days a week. It is filed as organism-based. To be noted: in vivo, 168 h, time 1 weeks.
A short description of data set [11]: Toxicity in BALB/c mouse allografted with mouse 67NR cells assessed as body weight loss at 50 mg/kg, po for 5 days a week and measured 3 times a week relative to control. It is filed as organism-based. To be noted: in vivo, 168 h, time 1 weeks.
A further data set concerns Mus musculus. Kind of data set: In vivo inhibition of STS in BALB/c mouse allografted with mouse 67NR cells assessed as reduction in estradiol level in plasma at 50 mg/kg, po administered 5 days a week by ELISA. Particulars: time 1.0 weeks. It is filed as functional, organism-based. Background: An ELISA detects its analyte on a solid surface through an enzyme-linked reagent.

The nature of data set [12]: Toxicity in BALB/c mouse assessed as macroscopic changes in intestines at 10 to 50 mg/kg, po for 5 days a week for 2 weeks. To be noted: in vivo, 336 h, dose 10-50 mg/kg. The class given is organism-based. Put shortly:
as §1

Data set [13] in a line: Toxicity in BALB/c mouse assessed as weight change of liver at 10 to 50 mg/kg, po for 5 days a week for 2 weeks. It is filed as organism-based. Particulars: in vivo, 336 h, dose 10-50 mg/kg. Put shortly:
as §1

Data set [14] in a line: Toxicity in BALB/c mouse allografted with mouse 67NR cells assessed as enlarged liver at 50 mg/kg, po for 5 days a week. The class given is organism-based. Particulars: in vivo, 168 h, time 1 weeks.
Data set [15] is described as follows: Toxicity in BALB/c mouse allografted with mouse 67NR cells assessed as effect on erythrocyte count at 50 mg/kg, po for 5 days a week. The class given is organism-based. To be noted: in vivo, 168 h, time 1 weeks.
Data set [16] in a line: Toxicity in BALB/c mouse assessed as weight change of spleen at 10 to 50 mg/kg, po for 5 days a week for 2 weeks. To be noted: in vivo, 336 h, dose 10-50 mg/kg. It is filed as organism-based. Put shortly: as §1
The nature of data set [17]: In vivo inhibition of STS in BALB/c mouse allografted with mouse 67NR cells assessed as residual enzyme activity in tumor lysates using [3H]E1S as substrate at 50 mg/kg, po for 5 days a week followed by incubation of tumor lysates with [3H]E1S for 3 hrs by radioisotope enzymatic assay (reference value: 100%). The class given is functional, Neoplasm. To be noted: time 1 weeks.

The nature of data set [18]: Toxicity in BALB/c mouse assessed as change in feces consistency at 50 mg/kg, po for 5 days a week for 2 weeks. It is filed as organism-based. Particulars: in vivo, 336 h. Put shortly: as §1
Data set [19] in a line: Toxicity in BALB/c mouse assessed as weight change of kidney at 10 to 50 mg/kg, po for 5 days a week for 2 weeks. The class given is organism-based. To be noted: in vivo, 336 h, dose 10-50 mg/kg. Put shortly:
as §1

A short description of data set [20]: Toxicity in BALB/c mouse allografted with mouse 67NR cells assessed as decrease in spleen weight at 50 mg/kg, po for 5 days a week. To be noted: in vivo, 168 h, time 1 weeks. The class given is organism-based.
The nature of data set [21]: Toxicity in BALB/c mouse allografted with mouse 67NR cells assessed as increase in granulocyte count at 50 mg/kg, po for 5 days a week. Particulars: in vivo, 168 h, time 1 weeks. It is filed as organism-based.
The nature of data set [22]: Toxicity in BALB/c mouse allografted with mouse 67NR cells assessed as effect on hematocrit levels at 50 mg/kg, po for 5 days a week. It is filed as organism-based. Particulars: in vivo, 168 h, time 1 weeks.
The nature of data set [23]: Toxicity in BALB/c mouse allografted with mouse 67NR cells assessed as decrease in lymphocyte count at 50 mg/kg, po for 5 days a week. It is filed as organism-based. Particulars: in vivo, 168 h, time 1 weeks.
A short description of data set [24]: Toxicity in BALB/c mouse allografted with mouse 67NR cells assessed as increase in alanine aminotransferase levels in plasma at 50 mg/kg, po for 5 days a week. To be noted: in vivo, 168 h, time 1 weeks. The class given is organism-based.
A short description of data set [25]: Toxicity in BALB/c mouse assessed as toxic effects at 10 to 50 mg/kg, po for 5 days a week for 2 weeks. Particulars: in vivo, 336 h, dose 10-50 mg/kg. It is filed as organism-based. Put shortly: as §1
Data set [26] in a line: Antitumor activity against mouse 67NR cells allografted in BALB/c mouse assessed as tumor growth inhibition at 50 mg/kg, po for 5 days a week and measured 3 times a week relative to control. It is filed as functional. To be noted: 168 h, time 1 weeks, read-out: TGI. Put shortly:
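Female BALB/c mice, 7–8 weeks old, received 1.5 × 10⁵ 67NR cells in 0.05 mL Hanks fluid into the mammary fat pad. At about 50 mm³ average tumor volume, mice were randomized to six groups of nine. Dosing was 50 mg/kg b.w. orally, 5 days a week, for 17 days of observation. Tumor volume was measured three times weekly. TGI was calculated from tumor volume versus the control group, using one-way ANOVA with Dunnett test.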

As for `NS(=O)(=O)Oc1ccc(-c2cn(-c3ccc(C(F)(F)F)cc3)nn2)cc1`, the Activity in [1] turned out to be 2.9%.

The term MTD denotes the highest dose tested that stayed within the study's limit of toxicity. Regarding `NS(=O)(=O)Oc1ccc(-c2cn(-c3cccc(F)c3)nn2)cc1`, the Activity entry is “Non-Toxic” in [2]; “Non-Toxic” in data set [3]; 13.6% in [5]; “Non-Toxic” in data set [6]; “Toxic” in [7]; “Non-Toxic” in data set [8]. For the same compound, the Activity entry in data set [9] was “Non-Toxic”; in [10] it was “Toxic”; in data set [11], 4.5%; in data set [12], “Non-Toxic”; in data set [13], “Non-Toxic”; in data set [14], “Toxic”. The Activity entry in data set [15] is “Non-Toxic”; in [16], “Non-Toxic”; in data set [17], 5.2%; in data set [18], “Toxic”; in data set [19], “Non-Toxic”; in data set [20] it was “Toxic”. Moreover, the Activity entry in data set [21] was “Toxic”; in data set [22] it was “Non-Toxic”; in data set [23] it was “Toxic”; in [24], “Toxic”; in [25], “Non-Toxic”. The MTD at 168 h in data set [4] amounted to 50 mg/kg. For the same compound, the inhibition entry in the data set on Mus musculus was “Active”.

Turning to `NS(=O)(=O)Oc1ccc(-c2cn(-c3cc(Cl)cc(Cl)c3)nn2)cc1`, the Activity entry in data set [2] is “Non-Toxic”; in data set [3], “Non-Toxic”; in [5], 14.5%; in [6], “Non-Toxic”; in [7] it was “Toxic”; in [8], “Non-Toxic”. The Activity result is “Non-Toxic” in [9]; “Toxic” in data set [10]; “Non-Toxic” in [12]; “Non-Toxic” in [13]; “Toxic” in data set [14]; “Non-Toxic” in data set [15]. In addition, the Activity result in [16] is recorded as “Non-Toxic”; in [17] it was 5.1%; in [18], “Toxic”; in [19], “Non-Toxic”; in [20], “Toxic”; in data set [21], “Toxic”. The results for the Activity entry in [22], in data set [23] and in data set [25] were “Non-Toxic”, “Toxic” and “Non-Toxic”, respectively. For the same compound, the MTD at 168 h in [4] turned out to be 50 mg/kg. In addition, the inhibition entry in the data set on Mus musculus was “Active”. Besides, the inhibition in vivo at 50 mg/kg in data set [26] came out at 51%.

On to `NS(=O)(=O)Oc1ccc(-c2cn(-c3cccc(C(F)(F)F)c3)nn2)cc1`, for which the Activity in data set [1] came out at 1.3%.

In the case of `NS(=O)(=O)Oc1ccc(-c2cn(-c3cccc(Cl)c3)nn2)cc1`, the Activity result in data set [2] is recorded as “Non-Toxic”; in data set [3], “Non-Toxic”; in data set [5], 12.1%; in data set [6], “Non-Toxic”; in data set [7], “Toxic”; in [8], “Non-Toxic”. The Activity result in [9] was “Non-Toxic”; in data set [10] it was “Toxic”; in data set [12], “Non-Toxic”; in [13] it was “Non-Toxic”; in data set [14] it was “Non-Toxic”; in data set [15], “Non-Toxic”. Further, the Activity entry is listed as “Non-Toxic” in [16]; 5.8% in [17]; “Toxic” in data set [18]; “Non-Toxic” in data set [19]; “Toxic” in data set [20]; “Toxic” in data set [21]. In addition, the Activity entry in data set [22] was “Non-Toxic”; in [23], “Toxic”; in data set [25], “Non-Toxic”. Moreover, in data set [4], the MTD at 168 h was 50 mg/kg. The inhibition result in the data set with Mus musculus is “Active”.

Regarding `NS(=O)(=O)Oc1ccc(-c2cn(-c3ccc(F)cc3C(F)(F)F)nn2)cc1`, in data set [1], the Activity stood at 2.4%.

These data come from ChEMBL document CHEMBL5154773, “Development of Sulfamoylated 4-(1-Phenyl-1H-1,2,3-triazol-4-yl)phenol Derivatives as Potent Steroid Sulfatase Inhibitors for Efficient Treatment of Breast Cancer” (J Med Chem, 2022).
